Reference: BindingDB's records for doi:10.1021/jm00130a016 (American Cyanamid, 1989)
pIC50: −log10 of the molar value.

Each compound was assayed against T1, Sterol O-acyltransferase 1 (Rattus norvegicus, UniProt O70536) (assay: In vitro inhibitory concentration against […] derived from rat adrenals).
T1 sequence (O70536 whole entry): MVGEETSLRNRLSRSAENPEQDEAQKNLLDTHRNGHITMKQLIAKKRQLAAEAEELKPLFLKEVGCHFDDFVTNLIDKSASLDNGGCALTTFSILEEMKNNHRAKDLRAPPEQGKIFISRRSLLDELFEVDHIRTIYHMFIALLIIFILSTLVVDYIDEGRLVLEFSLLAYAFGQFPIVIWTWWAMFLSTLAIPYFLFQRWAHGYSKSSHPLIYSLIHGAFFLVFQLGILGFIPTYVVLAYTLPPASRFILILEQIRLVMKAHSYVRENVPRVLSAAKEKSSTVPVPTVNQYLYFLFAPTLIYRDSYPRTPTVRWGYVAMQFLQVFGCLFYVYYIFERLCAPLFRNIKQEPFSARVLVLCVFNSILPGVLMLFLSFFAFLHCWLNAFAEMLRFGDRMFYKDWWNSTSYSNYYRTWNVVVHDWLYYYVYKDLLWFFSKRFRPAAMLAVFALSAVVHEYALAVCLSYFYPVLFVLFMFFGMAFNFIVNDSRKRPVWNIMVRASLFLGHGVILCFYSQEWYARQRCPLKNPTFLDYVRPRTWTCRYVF

pIC50	Compound
5.65	CCCCCCCN(Cc1ccco1)C(=O)Nc1cc(C)c(C)cc1C

What follows are compounds tested against T2, Sterol O-acyltransferase 1 (Homo sapiens, UniProt P35610) (assay: In vitro inhibitory concentration against […] derived from smooth muscle cells from thoracic aorta of monkeys).
T2 sequence (P35610 whole entry): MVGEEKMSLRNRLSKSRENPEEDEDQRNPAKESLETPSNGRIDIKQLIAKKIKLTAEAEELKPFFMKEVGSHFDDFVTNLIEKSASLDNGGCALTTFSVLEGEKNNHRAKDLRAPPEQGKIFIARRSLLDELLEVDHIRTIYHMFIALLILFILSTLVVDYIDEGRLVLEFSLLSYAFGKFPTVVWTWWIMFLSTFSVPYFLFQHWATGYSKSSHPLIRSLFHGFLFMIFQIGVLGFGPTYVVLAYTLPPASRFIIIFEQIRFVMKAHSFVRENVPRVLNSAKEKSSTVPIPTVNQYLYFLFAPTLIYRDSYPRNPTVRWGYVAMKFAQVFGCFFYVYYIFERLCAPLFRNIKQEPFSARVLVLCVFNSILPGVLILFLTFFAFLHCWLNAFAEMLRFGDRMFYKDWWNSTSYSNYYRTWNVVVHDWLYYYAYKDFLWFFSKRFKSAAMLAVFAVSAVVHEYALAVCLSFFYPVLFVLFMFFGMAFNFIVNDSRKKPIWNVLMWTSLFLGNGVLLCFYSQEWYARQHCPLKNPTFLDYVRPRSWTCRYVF

pIC50	Compound
6.85	CCCCCCCN(Cc1ccco1)C(=O)Nc1cc(C)c(C)cc1C

These compounds were tested against T2, Sterol O-acyltransferase 1 (assay: In vitro inhibitory concentration against ACAT derived from smooth muscle cells from thoracic aorta of monkeys).
Method in brief: (§1)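 Aortic smooth-muscle cells from African green monkey thoracic aorta, grown 48 h in DMEM/10% FCS with LDL from hypercholesterolemic monkeys plus graded compound concentrations (methanol). Albumin-bound [14C]oleate then added for 2.5 h; cells trypsinized, Folch lipid extraction, [14C]cholesteryl esters isolated by TLC and counted by scintillation; IC50 derived.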

pIC50	Compound
4.57	CCCCN(C(=O)Nc1ccc(C)cc1C)c1ccccc1
5.97	Cc1cc(C)c(NC(=O)N(Cc2ccccc2)Cc2ccccc2)cc1C

These compounds were tested against T2, Sterol O-acyltransferase 1 (assay: In vitro inhibitory concentration against acyl coenzyme A:cholesterol acyltransferase derived from smooth muscle cells from thoracic aorta of monkeys).
Method in brief: as §1

Compound	pIC50
CCCCN(CCCC)C(=O)Nc1ccc(C)c(Cl)c1	4.89
CCCCN(Cc1ccccc1)C(=O)Nc1c(Cl)cc(Cl)cc1Cl	5.44
O=C(Nc1cccc(Cl)c1)N(Cc1ccccc1)Cc1ccccc1	4.40
CCCCN(CCCC)C(=O)Nc1cccc(C)c1	4.62

Other lines, results leading:

pIC50	Compound
5.58	CC(C)(C)CCN(Cc1cccs1)C(=O)Nc1c(Cl)cc(Cl)cc1Cl
4.77	CC(C)(C)CCN(Cc1cccs1)C(=O)Nc1ccc(F)cc1F
5.74	CCCCN(Cc1ccccc1)C(=O)Nc1ccc(C)cc1C
5.20	Cc1c(Cl)cccc1NC(=O)N(CCC(C)(C)C)Cc1cccs1
